This is one part of a sample in which hits are shown more often than they occur.
T cruzi inh = T. cruzi replication inhibition. T. cruzi beta-gal in NIH3T3, luminescence, 90 h. inhibition, % (no concentration beside the values). 300,000 compounds, 1.4% hits. AID 1885;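 active = mean inhibition across valid replicates above about 55%, limit read from the data; inconclusive = mean below that limit but half or more replicates reach it; inactive = mean below it, under half of replicates reach it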;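 note: signal also drops with host cell toxicity which is not excluded here; 0% = plate median of DMSO wells and 100% = zero luminescence signal; higher percent means less beta-gal luminescence so fewer parasites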
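System: NIH/3T3 fibroblasts plus reporter T. cruzi. Medium: DMEM plus 2% FBS. Probe or stimulus: 5000 reporter trypomastigotes per well. Compound: single 50 nL compound addition per well in DMSO. Incubation: co-culture of at least 90 h after 3 h attachment. Detection: GalScreen β-gal luminescence, detergent lysis, 60 min. Evaluation: parasite load inhibition, %.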
NALP1 yeast inh = blocks the NALP1 inflammasome reconstituted in yeast; S. cerevisiae NALP1/ASC/caspase-1 growth, X-gal OD620, 72 h; AID 2071; inhibition, % at 10 µM; 280,000 compounds, 0.61% hits; in the data active = inhibition mostly above about 24%, no sharp cut-off; inactive = mostly below about 32%
PolyA inh = yeast polyadenylation inhibition; S. cerevisiae SKY197-pL101 polyadenylation reporter, beta-gal luminescence; efflux-impaired pdr1/pdr3 knockout yeast; score 100 = 6 SD above DMSO; activity score, % at 12 µM; 300,000 compounds, 0.02% hits;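 active = lowest replicate activity score at least 50, where 100 means six control SD above control mean; inconclusive = lowest score under 50 but half or more replicates reach 50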;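 note: yeast exposed to compound for 9 h at 30 °C; higher score means more reporter readthrough which indicates perturbed polyadenylation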
L major viab = Leishmania major promastigote growth inhibition; Leishmania major promastigotes, resazurin fluorescence viability; inhibition, % at 10 µM; AID 1063; 200,000 compounds, 9% hits; in the data active = inhibition above about 50%;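 note: promastigotes grown with compound for 44 hours at 28 °C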
NALP3 yeast inh = blocks the NALP3 inflammasome reconstituted in yeast; Yeast reconstituted NLRP3/ASC/caspase-1, beta-gal luminescence, 24 h; AID 2825; 330,000 compounds, 0.39% hits; inhibition, % at 10 µM;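 active = inhibition of 50% or more; inactive = inhibition below 50%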;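 note: plate controls were induced DMSO wells for no effect and uninduced yeast grown without galactose for full effect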
Calb FLC = C. albicans growth modulation with fluconazole | C. albicans CaCi-2 + fluconazole, Alamar Blue growth, 48 h | growth inhibition, % (no concentration beside the values) | 300,000 compounds, 0.57% hits | AID 1979;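 active = growth inhibition above about 58% in most replicates, limit read from the data, passing the limit was not always enough; inconclusive = exactly half the replicates above a set limit; inactive = most replicates below a set limit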;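 note: all wells also contain fluconazole at 8 µg/ml as a sub-toxic cotreatment; 0% = median of DMSO wells and 100% = median of geldanamycin control wells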
* marks the source's active call; other numbers are inactive results; ? = inconclusive; / = no result shown.

SMILES	T cruzi inh	NALP1 yeast inh	PolyA inh	L major viab	NALP3 yeast inh	Calb FLC
Cc1cccc(NC(=O)CSc2nsc(SCC(=O)Nc3cccc(C)c3)c2C#N)c1	9	31	-1	69*	11	17
CCOC(=O)Cc1csc(NS(=O)(=O)Cc2ccccc2)n1	8	4	-5	-8	11	2
Clc1ccc2c(c1)nc1n2CCCC1	0	22	-2	/	21	2
CC(=O)Oc1ccc(-c2csc(Nc3ccc(S(N)(=O)=O)cc3)n2)cc1	-14	14	-7	55*	19	30
CC1CN(S(=O)(=O)c2ccc(C(=O)Nc3nc(-c4cc5ccccc5o4)cs3)cc2)CC(C)O1 (configuration not stated)	-9	47	13	4	2	-11
CC(C)c1cccc(C(C)C)c1OCCCCN1CCCC1	42	3	-15	92*	24	-11
Oc1ccc(C(=S)N2CCCCC2)cc1	-8	22	-10	-1	7	/
O=C(CCCc1c[nH]c2ccccc12)Nc1ccc2ccccc2c1	3	32	-1	52*	28	11
CC1CC(C)CN(C(=O)c2ccc(-c3ccc([N+](=O)[O-])cc3)o2)C1 (configuration not stated)	21	/	-15	/	13	9
CN1/C(=C\C(=S)NC(=O)c2cccc(Br)c2)C(C)(C)c2ccccc21	47	6	25	22	15	-38
CC(C)(C)c1ccc(OCCCNCc2ccccc2)cc1	20	43	-14	99*	47	-13
COc1ccccc1C(=O)NCCC(=O)N(C)Cc1cccs1	8	/	-7	/	7	-9
CCc1ccc(CN(C)C(=O)CCc2nc3ccccc3n(-c3ccc(OC)cc3)c2=O)cc1	38	15	-3	49	4	1
CCCCCCc1nc2ccccc2c(=O)n1NC(=O)c1c(O)c2c(n(CC(C)C)c1=O)CCCC2	?	10	-6	54*	1	7
Cc1cc(C)c2sc(NC(=O)CN3C(=O)CCC3=O)nc2c1	-7	/	13	/	13	6
COC(=O)c1cc(NC(=O)c2cc(-c3ccccc3Cl)oc2C(F)(F)F)ccc1N1CCOCC1	31	/	-7	/	11	-1
Clc1cc(Br)ccc1OCCCNCc1ccccc1	37	43	-8	99*	27	-7
Cc1ccccc1OCCCN1CCOCC1	5	11	13	/	16	-2
Cn1c(SCC(=O)NCCc2ccccc2)nc2c([nH]c3ccccc32)c1=O	13	-4	-4	93*	12	30
CC1CN(CCOc2ccc(Cl)c(Cl)c2)CC(C)O1 (configuration not stated)	28	6	-7	/	34	14
Cc1c(C(=O)Nc2ccc(Cc3ccncc3)cc2)cccc1[N+](=O)[O-]	-66	37	11	96*	17	-4
CSc1ccc(CN2CCC(Cc3ccccc3)CC2)cc1	34	0	-11	/	28	-29
Cc1cccc(S(=O)(=O)c2c(N)n(-c3ccccc3)c3nc4ccccc4nc23)c1	7	18	-10	17	15	1
CC1(C)CC2CC(C)(CN2S(=O)(=O)c2ccc(C(=O)Nc3ccc(S(=O)(=O)N4CCOCC4)cc3)cc2)C1 (configuration not stated)	55*	/	4	99*	-7	-1
CCN1CCN(CC(=O)N2c3ccccc3Sc3ccccc32)CC1	2	10	5	/	6	-5
SMILES	T cruzi inh	NALP1 yeast inh	PolyA inh	L major viab	NALP3 yeast inh	Calb FLC
COc1cc2cc(C(=O)N/N=C/c3ccccc3Cl)[nH]c2cc1OC	-3	-4	4	/	6	27
CCc1cccc(CC)c1NC(=S)NCCc1c(C)[nH]c2ccc(C)cc12	?	22	2	53*	12	-17
COc1cc(C(=O)O/N=C2/C=C(C)C(=O)C=C2C)cc(OC)c1OC	-36	/	/	93*	-1	/
Cc1csc(N(C(=O)CCNC(=O)c2ccc([N+](=O)[O-])cc2)c2ccccc2)n1	49	/	-6	64*	18	-4
Cc1ccc(C(c2nnnn2CC2CCCO2)N2CCN(c3cccc(C)c3C)CC2)cc1 (configuration not stated)	23	14	2	59*	9	6
CC(=O)OCCNc1cc(SC(C)C)c2nonc2c1[N+](=O)[O-]	/	-8	/	6	-6	-16
CCn1nc(C(=O)Nc2ccc(Cl)c(S(=O)(=O)N3CCOCC3)c2)c2ccccc2c1=O	/	/	/	/	3	/
CCOc1ccc(CCNC(=O)C2CCN(c3nnc(-n4cccc4)s3)CC2)cc1	-2	42*	?	-7	11	-6
O=C(Oc1ccccc1/C=C\C(=O)c1cc2ccccc2o1)c1ccccc1	1	28	-14	92*	27	-9
C(=C\c1ccccc1)/CN1CCN(c2ncnc3c2oc2ccccc23)CC1	-12	3	-14	57*	10	92*
CCC(=O)N1CCc2cc(S(=O)(=O)NC(CC(C)C)C(=O)N3CCc4ccccc43)ccc21 (configuration not stated)	/	27	/	100*	10	/
Cc1ccc(C)c(N/N=C2\CCCNC2=O)c1	-1	26	17	78*	9	-12
Cc1nn(Cc2ccc(Cl)cc2)c(C)c1NC(=O)CSc1nc2c(c(C(F)(F)F)n1)CCc1ccccc1-2	60*	19	-4	11	5	25
COc1ccc(NC(=S)NCCN2CCC(C)CC2)cc1Cl	12	-21	7	69*	6	-58
CCCOc1ccc(N2C(=O)CC(N(CCc3ccc(OC)c(OC)c3)C(=S)Nc3ccccc3)C2=O)cc1 (configuration not stated)	64*	7	4	45	2	14
O=C1C(c2ccc(F)cc2)N(Cc2ccc3c(c2)OCO3)C(=O)CN1C1CCCCCC1 (configuration not stated)	20	-1	-10	23	23	-15
Cc1cccc(-c2ncc(CN3CCN(CCC(C)C)C(CCO)C3)cn2)c1 (configuration not stated)	43	5	4	74*	-4	-5

From PubChem BioAssay
